The subject of data set [1] is PBMC. The data set can be described thus: Immunomodulatory activity in human PBMC assessed as induction of MIP1beta at 50 ug/ml after 24 hrs. The class given is functional, cell-based. The method, boiled down: (§1)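 Human PBMCs plated at 5 × 10^6 cells/mL; compounds dissolved in PBS added at various concentrations, 37 °C for 24 h. Supernatant cytokines/chemokines quantified with human Luminex multiplex kit.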

The species named for data set [2] is Homo sapiens. Nature of the data set: Immunostimulatory activity in human pDC assessed as induction of IFNalpha at 100 ug/ml after 24 hrs. Format: functional. The method, boiled down:
(§2)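 Human pDCs plated at 1 × 10^6 cells/mL; compounds in PBS added, 37 °C for 24 h; supernatant cytokines/chemokines by human Luminex multiplex kit.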

For data set [3], the system named is PBMC. Nature of the data set: Immunomodulatory activity in human PBMC assessed as induction of IL1-beta at 50 ug/ml after 24 hrs. Format: functional, cell-based. The method, boiled down:
as §1

The species named for data set [4] is Homo sapiens. Nature of the data set: Immunostimulatory activity in human pDC assessed as induction of IP10 at 100 ug/ml after 24 hrs. Format: functional. The method, boiled down: as §2
For the next data set, the system named is Mus musculus. The data set can be described thus: Immunomodulatory activity in C57BL/6 mouse assessed as induction of IL12 release at 25 mg/kg, sc after 2 hrs by ELISA. Format: functional, organism-based. Also noted: dose 25 mg/kg. The method, boiled down:
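Female C57BL/6 wild-type mice, 5–8 weeks old, n=3; compounds given subcutaneously at 10 or 25 mg/kg. Retro-orbital blood at 2 h; serum cytokines by mouse Luminex multiplex or IL-12 ELISA.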
A general note: In an ELISA, binding on a coated surface is turned into a signal by an enzyme label.

The subject of data set [5] is PBMC. The data set can be described thus: Immunomodulatory activity in human PBMC assessed as induction of IP10 at 50 ug/ml after 24 hrs. The class given is functional, cell-based. The method, boiled down:
as §1

Data set [6] is filed under the species Homo sapiens. The data set can be described thus: Immunostimulatory activity in human mDC assessed as induction of IL12 at 100 ug/ml after 24 hrs. The class given is functional. The method, boiled down: (§3)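 Human mDCs isolated from PBMCs by CD19+ B-cell depletion then BDCA1 positive selection; plated at 1 × 10^6 cells/mL, compounds in PBS, 37 °C for 24 h; supernatant cytokines by human Luminex multiplex. Representative of four independent experiments.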

The species entered for data set [7] is Homo sapiens. The data set can be described thus: Immunostimulatory activity in human mDC assessed as induction of IL6 at 100 ug/ml after 24 hrs. Format: functional. The method, boiled down: as §3
For data set [8], the target named is T1, Toll-like receptor 7 (Homo sapiens) (UniProt Q9NYK1).
T1 sequence (whole entry): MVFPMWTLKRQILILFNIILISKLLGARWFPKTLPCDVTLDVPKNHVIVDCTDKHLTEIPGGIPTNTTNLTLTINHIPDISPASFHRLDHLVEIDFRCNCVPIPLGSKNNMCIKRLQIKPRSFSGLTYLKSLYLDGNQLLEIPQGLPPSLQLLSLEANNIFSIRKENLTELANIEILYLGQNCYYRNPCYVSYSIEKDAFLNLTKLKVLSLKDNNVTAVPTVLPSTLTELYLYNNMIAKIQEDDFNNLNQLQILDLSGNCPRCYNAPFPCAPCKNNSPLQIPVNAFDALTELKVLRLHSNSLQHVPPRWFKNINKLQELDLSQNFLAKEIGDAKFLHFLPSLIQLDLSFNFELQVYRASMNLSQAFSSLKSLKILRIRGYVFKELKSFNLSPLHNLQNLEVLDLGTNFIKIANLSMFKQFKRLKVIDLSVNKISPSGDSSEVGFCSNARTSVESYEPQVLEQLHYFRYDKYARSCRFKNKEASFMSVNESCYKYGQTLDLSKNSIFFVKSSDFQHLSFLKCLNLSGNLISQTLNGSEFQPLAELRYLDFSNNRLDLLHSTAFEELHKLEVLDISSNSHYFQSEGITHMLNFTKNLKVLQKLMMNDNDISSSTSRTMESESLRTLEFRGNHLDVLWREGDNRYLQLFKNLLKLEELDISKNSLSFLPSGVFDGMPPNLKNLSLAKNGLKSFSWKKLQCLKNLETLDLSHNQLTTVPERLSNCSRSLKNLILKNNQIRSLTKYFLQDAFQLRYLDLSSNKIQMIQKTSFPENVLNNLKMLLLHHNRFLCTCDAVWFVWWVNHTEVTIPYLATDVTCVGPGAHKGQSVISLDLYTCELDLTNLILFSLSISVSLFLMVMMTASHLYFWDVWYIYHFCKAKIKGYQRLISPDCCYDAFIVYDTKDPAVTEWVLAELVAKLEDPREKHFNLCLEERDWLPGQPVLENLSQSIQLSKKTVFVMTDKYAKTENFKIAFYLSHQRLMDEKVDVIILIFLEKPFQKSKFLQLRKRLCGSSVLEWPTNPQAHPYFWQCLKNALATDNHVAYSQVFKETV
Nature of the data set: Activation of human TLR7 expressed in HEK293XL assessed as fold induction of NF-kappaB activity at 50 ug/ml after 18 hrs by reporter gene assay relative to control. The method, boiled down: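 HEK293 cells stably expressing human TLR7 or TLR8, transiently transfected with SEAP reporter plasmid; medium replaced, SIMRA compounds added, 18 h incubation. Supernatant SEAP measured by QuantiBlue; expressed as fold increase in NF-κB activity over PBS control. Tabulated data at 50 μg/mL, representative of three independent experiments.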
On the technique in general: Reporter assays use an easily measured gene product as a stand-in for the process of interest.

For data set [9], the species on record is Homo sapiens. The data set can be described thus: Ratio of human TLR7 activity to human TLR8 activity. The method, boiled down: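 TLR7/TLR8 ratio computed from fold NF-κB (SEAP reporter) activation in HEK293 cells stably expressing human TLR7 versus TLR8, compounds at 50 μg/mL, 18 h exposure; representative of three independent experiments.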
The subject of data set [10] is PBMC. The data set can be described thus: Immunomodulatory activity in human PBMC assessed as induction of MCP1 at 50 ug/ml after 24 hrs. Format: functional, cell-based. The method, boiled down:
as §1

The species named for data set [11] is Homo sapiens. Nature of the data set: Immunostimulatory activity in human mDC assessed as induction of IFNalpha at 100 ug/ml after 24 hrs. The class given is functional. The method, boiled down: as §3
The species entered for data set [12] is Homo sapiens. The data set can be described thus: Immunostimulatory activity in human mDC assessed as induction of IP10 at 100 ug/ml after 24 hrs. The class given is functional. The method, boiled down:
as §3

The species named for data set [13] is Homo sapiens. Nature of the data set: Immunostimulatory activity in human pDC assessed as induction of IL6 at 100 ug/ml after 24 hrs. Format: functional. The method, boiled down: as §2
A short description of data set [14]: Metabolic stability in human serum assessed as full length product remaining after 10 mins by HPLC. The class given is ADME, cell-free. To be noted: read-out: Stability. The method, boiled down:
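About 0.5 A260 units compound in 1% human serum in PBS, 37 °C; aliquot taken at 10 min, analysed by anion-exchange HPLC for percent intact full-length product.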

For data set [15], the species on record is Homo sapiens. Nature of the data set: Immunostimulatory activity in human mDC assessed as induction of TNFalpha at 100 ug/ml after 24 hrs. Format: functional. The method, boiled down: as §3
In data set [16] the test system is PBMC. Nature of the data set: Immunomodulatory activity in human PBMC assessed as induction of IL6 at 50 ug/ml after 24 hrs. The class given is functional, cell-based. The method, boiled down: as §1
The subject of data set [17] is PBMC. Nature of the data set: Immunomodulatory activity in human PBMC assessed as induction of IL6 after 24 hrs. The class given is functional, cell-based. The method, boiled down: as §1
In data set [18] the test system is PBMC. The data set can be described thus: Immunomodulatory activity in human PBMC assessed as induction of IL12 at 50 ug/ml after 24 hrs. The class given is functional, cell-based. The method, boiled down:
as §1

Data set [19] deals with PBMC. The data set can be described thus: Immunomodulatory activity in human PBMC assessed as induction of TNFalpha at 50 ug/ml after 24 hrs. Format: functional, cell-based. The method, boiled down: as §1
Data set [20] has as its system PBMC. Nature of the data set: Immunomodulatory activity in human PBMC assessed as induction of MIP1alpha at 50 ug/ml after 24 hrs. Format: functional, cell-based. The method, boiled down:
as §1

Data set [21] deals with PBMC. Nature of the data set: Immunomodulatory activity in human PBMC assessed as induction of IFNalpha at 50 ug/ml after 24 hrs. Format: functional, cell-based. The method, boiled down: as §1
In data set [22] the target is Toll-like receptor 3 (Homo sapiens) (UniProt O15455). Nature of the data set: Activation of human TLR3 expressed in HEK293 assessed as induction of NF-kappaB activity reporter gene assay. Format: cell-based.

This note sets out measurements from ChEMBL document CHEMBL1154352, “Toll-like receptor 7 selective synthetic oligoribonucleotide agonists: synthesis and structure-activity relationship studies” (J Med Chem, 2009).

Calls of active or inactive are those of the source. The rule behind the calls is not given here.

Sequence of Toll-like receptor 3 (Homo sapiens) (O15455 whole entry): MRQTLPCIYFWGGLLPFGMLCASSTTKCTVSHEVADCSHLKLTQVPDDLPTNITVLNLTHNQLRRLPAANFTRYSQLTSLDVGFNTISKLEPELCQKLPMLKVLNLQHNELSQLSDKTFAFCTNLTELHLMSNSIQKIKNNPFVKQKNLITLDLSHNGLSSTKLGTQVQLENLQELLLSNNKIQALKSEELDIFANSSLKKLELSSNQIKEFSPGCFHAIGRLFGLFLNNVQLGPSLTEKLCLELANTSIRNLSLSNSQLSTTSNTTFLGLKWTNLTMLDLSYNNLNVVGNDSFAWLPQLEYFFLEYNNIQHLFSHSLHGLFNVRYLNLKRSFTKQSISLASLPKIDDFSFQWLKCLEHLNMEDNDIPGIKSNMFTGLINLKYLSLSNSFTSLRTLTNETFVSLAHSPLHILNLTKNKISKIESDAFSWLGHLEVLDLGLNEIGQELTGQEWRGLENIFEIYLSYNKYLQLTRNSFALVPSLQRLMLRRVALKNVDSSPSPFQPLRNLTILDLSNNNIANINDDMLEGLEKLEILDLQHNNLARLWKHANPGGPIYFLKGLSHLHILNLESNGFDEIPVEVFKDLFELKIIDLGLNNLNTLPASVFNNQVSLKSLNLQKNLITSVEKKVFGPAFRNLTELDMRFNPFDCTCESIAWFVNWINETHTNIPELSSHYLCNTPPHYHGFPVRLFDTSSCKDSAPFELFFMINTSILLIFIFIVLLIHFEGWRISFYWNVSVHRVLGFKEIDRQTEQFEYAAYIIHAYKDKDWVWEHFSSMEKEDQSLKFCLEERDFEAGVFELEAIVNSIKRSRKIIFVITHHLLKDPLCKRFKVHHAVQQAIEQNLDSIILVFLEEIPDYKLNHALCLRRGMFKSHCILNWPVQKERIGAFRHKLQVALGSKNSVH

As to `Nc1ccn([C@@H]2O[C@H](COP(=O)(S)O[C@H]3[C@@H](O)[C@H](n4cnc5c(N)ncnc54)O[C@@H]3COP(=O)(S)O[C@H]3[C@@H](O)[C@H](n4ccc5c(=O)[nH]c(N)nc54)O[C@@H]3COP(=O)(S)O[C@H]3[C@@H](O)[C@H](n4ccc(=O)[nH]c4=O)O[C@@H]3COP(=O)(S)O[C@H]3[C@@H](O)[C@H](n4ccc(=O)[nH]c4=O)O[C@@H]3COP(=O)(S)O[C@H]3[C@@H](O)[C@H](n4cnc5c(N)ncnc54)O[C@@H]3COP(=O)(S)O[C@H]3[C@@H](O)[C@H](n4cnc5c(N)ncnc54)O[C@@H]3CO)[C@@H](OP(=O)(S)OC[C@H]3O[C@@H](n4ccc5c(=O)[nH]c(N)nc54)[C@H](O)[C@@H]3OP(=O)(S)OC[C@H]3O[C@@H](n4ccc(N)nc4=O)[C@H](O)[C@@H]3OP(=O)(S)OC[C@H]3O[C@@H](n4ccc(=O)[nH]c4=O)[C@H](O)[C@@H]3OP(=O)(S)OC[C@H]3O[C@@H](n4ccc(=O)[nH]c4=O)[C@H](O)[C@@H]3OP(=O)(S)OCC(O)COP(=O)(S)O[C@H]3[C@@H](O)[C@H](n4ccc(=O)[nH]c4=O)O[C@@H]3COP(=O)(S)O[C@H]3[C@@H](O)[C@H](n4ccc(=O)[nH]c4=O)O[C@@H]3COP(=O)(S)O[C@H]3[C@@H](O)[C@H](n4ccc(N)nc4=O)O[C@@H]3COP(=O)(S)O[C@H]3[C@@H](O)[C@H](n4ccc5c(=O)[nH]c(N)nc54)O[C@@H]3COP(=O)(S)O[C@H]3[C@@H](O)[C@H](n4ccc(N)nc4=O)O[C@@H]3COP(=O)(S)O[C@H]3[C@@H](O)[C@H](n4cnc5c(N)ncnc54)O[C@@H]3COP(=O)(S)O[C@H]3[C@@H](O)[C@H](n4ccc5c(=O)[nH]c(N)nc54)O[C@@H]3COP(=O)(S)O[C@H]3[C@@H](O)[C@H](n4ccc(=O)[nH]c4=O)O[C@@H]3COP(=O)(S)O[C@H]3[C@@H](O)[C@H](n4ccc(=O)[nH]c4=O)O[C@@H]3COP(=O)(S)O[C@H]3[C@@H](O)[C@H](n4cnc5c(N)ncnc54)O[C@@H]3COP(=O)(S)O[C@H]3[C@@H](O)[C@H](n4cnc5c(N)ncnc54)O[C@@H]3CO)[C@H]2O)c(=O)n1` (stereo partly drawn), the Activity in the data set with PBMC [1] is 5500 pg/mL; in the data set with PBMC [3], 117 pg/mL; in the data set with PBMC [5] it was 453 pg/mL; in the data set with PBMC [10], 49600 pg/mL; in the data set with PBMC [16], 1750 pg/mL; in the data set on PBMC [17] it was “Dose-dependent effect”. In addition, the Activity was 320 pg/mL in the data set with PBMC [18], 104 pg/mL in the data set on PBMC [19], 2230 pg/mL with PBMC [20] and 149 pg/mL with PBMC [21]. The outcome in the data set filed under Homo sapiens [2], in the data set filed under Homo sapiens [4], with Mus musculus, in the data set listed under Homo sapiens [6], in the data set filed under Homo sapiens [7] and in the data set filed under Homo sapiens [11] was Active. The result in the data set filed under Homo sapiens [12], in the data set listed under Homo sapiens [13] and in the data set listed under Homo sapiens [15] was Active. The fold change (FC) in data set [8] was 20.9. Moreover, the Ratio in the data set listed under Homo sapiens [9] is 69.7. The remaining at 10 min in [14] was determined as 80%. The result in [22] was inactive.
